# Results from different studies.
# Compare with care: the assays were run in different laboratories.
# Sample: plasma
SMILES,species,route,dose,notes,half-life [h]
CS(=O)(=O)CCC#N,human,oral,1000 mg,"multiple doses, once daily",24.7
COc1ccc([C@@H]2CN(C(=O)[C@@H](O)CO)C[C@@]2(C)[C@@H](C)O)cc1OC1CN(c2ccc(C)cn2)C1,human,oral,5 mg,"single dose, healthy volunteers",11.9
CC(C)n1cc(C#N)c2cc(-n3cc(C(=O)O)cn3)ccc21,male human,oral,600 mg,"single dose, fasted, healthy volunteers",11.9
C[C@@H](Nc1cc(F)cc(F)c1)c1cc(C(=O)N(C)C)cc2c(=O)cc(N3CCOCC3)oc12,human,oral,120 mg,patients,4.62
COc1cc(C(=O)NC2CCN(C)CC2)c(F)cc1Nc1ncc(C(F)(F)F)c(Oc2cccc3c2C(=O)N(C)C3)n1,human,oral,50 mg,"multiple doses, once daily, patients",21.5
CCNCCCNC/C=C\CNCCCNCC,human,intravenous,150 mg,"patients, infusion",0.2
COCCOc1cnc2ccn([C@H](C)c3nnc4c(F)cc(-c5cnn(C)c5)cn34)c(=O)c2c1,human,oral,200 mg,"multiple doses, once daily, patients",8.3
CC(C)(Sc1ccncc1-c1ccc(C#N)c2ccccc12)C(=O)O,male human,oral,20 mg,"single dose, fasted, healthy volunteers",10.9
C#C[C@]1(COP(=O)(O)OP(=O)(O)OP(=O)(O)O)O[C@@H](n2cnc3c(N)nc(F)nc32)C[C@@H]1O,human,oral,400 mg,single dose,143
CC(C)(O)c1ccccc1-c1ccc2[nH]c(/C=C/c3ccc(C(F)(F)F)cc3)nc2c1,male human,oral,15 mg,"single dose, fasted, healthy volunteers",59.3
CC(C)[C@](O)(c1ccc2cc(OC(F)F)c(OC(F)F)cc2c1)c1c[nH]nn1,female human,oral,750 mg,single dose,6.8
c1cnc2ccc(Nc3nc(NC4CC4)c4nc[nH]c4n3)cc2c1,human,oral,200 mg/m²,patients,2.1
CO[C@H]1CC[C@H](N2C(=O)CNc3ncc(-c4ccc(C(C)(C)O)nc4)nc32)CC1,human,oral,60 mg,patients,5.64
NS(=O)(=O)NCCNc1nonc1C(=NO)Nc1ccc(F)c(Br)c1,human,oral,100 mg,"multiple doses, twice daily, steady state, patients",3.3
Cn1cc(-c2ccc(S(=O)(=O)[C@@H]3C[C@@H](C(=O)NC4(C#N)CC4)N(C(=O)C4(C(F)(F)F)CC4)C3)c(C(F)(F)F)c2)cn1,human,oral,300 mg,"single dose, fasted, healthy volunteers",16
CO[C@@H]1[C@H](OC(=O)N2CC(CCN3CCOCC3)C2)CC[C@]2(CO2)[C@H]1[C@@]1(C)O[C@@H]1CC=C(C)C,human,subcutaneous,1.2 mg,"single dose, healthy volunteers",0.72
